Measured values: ChEMBL document CHEMBL1140119, “Heteroarylnitrones as drugs for neurodegenerative diseases: synthesis, neuroprotective properties, and free radical scavenger properties” (J Med Chem, 2008)
Activity calls are given as the source filed them. No cut-off for these calls is given here.

Assays:
SH-SY5Y [1] = assay: Neuroprotective activity against human SH-SY5Y cells assessed as inhibition of H2O2-induced cellular damage at 10 uM dosed 1 hr prior to H2O2 challenge after 24 hrs relative to control; assay type: functional; parameters: scale not given: the % may be the effect or the level left
Procedure, shortened: (§1)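 SH-SY5Y cells (passages 3-16, MEM with 10% FBS, 37 °C, 5% CO2) seeded at 10^4 cells/well. Pretreated with compound at 10 µM for 1 h, then 100 µM H2O2 for 24 h; NAC 5 mM as positive control. Viability from LDH released into the medium. Difference relative to H2O2-only cells, normalized; neuroprotection computed from basal values. Triplicate, mean ± SD.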

[2] = system: Radical scavenging activity; assay: Antioxidant activity assessed as reduction of DPPH radical scavenging activity at 0.1 mM; assay type: functional; parameters: scale not given: the % may be the effect or the level left
Procedure, shortened: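 DPPH reduction in ethanol. Test compound and DPPH both 0.1 mM final, preincubated 5 min at 37 °C, absorbance read at 520 nm. Reduction percentage = 100[(A0 − Ac)/A0], with A0 the untreated DPPH absorbance.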

J774 [3] = assay: Cytotoxicity against mouse J774 cells after 48 hrs by MTT assay; assay type: cell-based; conditions: J774, 48 h
Procedure, shortened: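 J774 murine macrophages seeded at 1 × 10^5 cells/well and left 48 h at 37 °C in 5% CO2 to attach. Exposed to compounds at 50-500 µM for 48 h. MTT 0.2 mg/mL final for 3 h, formazan dissolved in DMSO, absorbance at 560 nm. IC50 is the concentration reducing control absorbance by 50%, averaged over two experiments.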

[4] = Antioxidant activity assessed as peroxyl free radical scavenging activity by ORAC-fluorescence assay relative to alpha-phenyl-N-tert-butylnitrone; assay type: functional
Procedure, shortened: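 Peroxyl scavenging by fluorescein ORAC at 60 °C in 75 mM phosphate buffer pH 7.4. Compounds at 10-1000 µM final with fluorescein 70 nM final; 30 s preincubation, then AAPH 12 mM final. Fluorescence (ex 490/em 515) read every minute for 12 min. Net AUC versus blank regressed on concentration and expressed as µmol PBN equivalents per µmol sample. Duplicates, at least three independent assays.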

SH-SY5Y [5] = assay: Neuroprotective activity against human SH-SY5Y cells assessed as inhibition of H2O2-induced cellular damage at 10 uM after 24 hrs relative to control; assay type: functional; parameters: scale not given: the % may be the effect or the level left; procedure, shortened: as §1
J774 [6] = assay: Cytotoxicity against mouse J774 cells at 10 uM after 48 hrs by MTT assay; assay type: cell-based; conditions: j774, 48 h
[7] = Permeability across porcine brain lipid coated polyvinylidene fluoride membrane by PAMPA; assay type: ADME; conditions: pig, read-out: permeability
Procedure, shortened: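 PAMPA-BBB assay. Filter of the donor plate (PVDF, 0.45 µm) coated with porcine brain lipid in dodecane (20 mg/mL). Compounds at 1 mg/mL in PBS/ethanol (9:1), filtered, placed in donor wells; acceptor wells held PBS/ethanol (9:1). Sandwich left 120 min at 25 °C, acceptor concentration measured by UV. Four wells per sample, at least three runs, mean ± SD.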

Homo sapiens = species on record: Homo sapiens; assay: Neuroprotective activity against oxidative stress-induced cell death in human neuroblastoma cells; assay type: functional, cell-based
[8] = system: Radical scavenging activity; assay: Antioxidant activity assessed as reduction of DPPH radical scavenging activity at 10 mM; assay type: functional; parameters: scale not given: the % may be the effect or the level left
SH-SY5Y [9] = assay: Neuroprotective activity against human SH-SY5Y cells assessed as inhibition of H2O2-induced cellular damage at 1 uM dosed 1 hr prior to H2O2 challenge after 24 hrs relative to control; assay type: functional; parameters: scale not given: the % may be the effect or the level left
Procedure, shortened: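 SH-SY5Y neuroblastoma cells given compound at 1 µM 1 h before a 100 µM H2O2 challenge and then incubated 24 h. Viability measured as LDH activity and compared with H2O2-only cells; NAC 5 mM used as positive control. Three independent experiments, mean ± SD.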

| Papp [7] [×10⁻⁶ cm/s] | SMILES | Activity (SH-SY5Y [1]) [%] | Activity [2] [%] | IC50 (J774 [3]) [µM] | PBN equivalents [4] | Activity (SH-SY5Y [5]) [%] | Activity (J774 [6]) | Activity (Homo sapiens) | Activity [8] [%] | Activity (SH-SY5Y [9]) [%] |
| --- | --- | --- | --- | --- | --- | --- | --- | --- | --- | --- |
| – | CC(C)(C)/[N+]([O-])=C/c1nsc(-c2ccccc2)n1 | 36 | 41 | > 400 | 2 | 20 | Non-toxic | – | – | – |
| 12.5 | COc1ccc(-c2nsc(/C=[N+](\[O-])C(C)(C)C)n2)cc1 | 46 | 10 | > 400 | 7 | 25 | Non-toxic | – | – | – |
| – | [O-]/[N+](=C\c1nc(-c2ccccc2)ns1)C1CCCCC1 | 43 | 11 | 100 | 4.6 | 23.6 | Non-toxic | – | – | – |
| – | Cc1nnsc1/C=[N+](\[O-])C(C)(C)C | – | 0 | > 400 | – | 0 | Non-toxic | inactive | – | – |
| – | CC(C)(C)/[N+]([O-])=C/c1ccc2no[n+]([O-])c2c1 | 24 | 17 | 150 | 16.5 | 13.4 | Non-toxic | – | – | – |
| – | CCOC(=O)c1snnc1/C=[N+](\[O-])C(C)(C)C | – | 0 | > 400 | – | 0 | Non-toxic | inactive | – | – |
| – | CC(C)(C)/[N+]([O-])=C/c1c(-c2ccccc2)no[n+]1[O-] | – | 0 | 100 | 6 | 0 | Non-toxic | inactive | – | – |
| – | Cc1c(/C=[N+](\[O-])C(C)(C)C)no[n+]1[O-] | 42 | 8 | > 400 | 2.5 | 23 | Non-toxic | – | – | – |
| – | CC(C)(C)/[N+]([O-])=C/c1ccccc1 | 37 | 0 | > 400 | 1 | 20.6 | – | – | 20 | – |
| – | [O-]/[N+](=C\c1nc(-c2ccccc2)ns1)Cc1ccccc1 | 33 | 0 | 240 | 3.5 | 18.1 | Non-toxic | – | – | – |
| – | CC(C)(C)/[N+]([O-])=C/c1nc(-c2ccccc2)ns1 | 38 | 0 | > 400 | 5.5 | 20.7 | Non-toxic | – | – | – |
| 4.5 | CC(C)(C)c1cc(-c2nsc(/C=[N+](\[O-])C(C)(C)C)n2)cc(C(C)(C)C)c1O | 46 | 40 | > 400 | 6 | 25.2 | Non-toxic | – | – | 20 |
| – | CC(C)(C)/[N+]([O-])=C/c1nc(-c2ccc(Cl)cc2)ns1 | 34 | 0 | 200 | 1.5 | 19.1 | Non-toxic | – | – | – |
